ChEMBL document CHEMBL5136979, “An Open Drug Discovery Competition: Experimental Validation of Predictive Models in a Series of Novel Antimalarials” (J Med Chem, 2021)
Calls of active or inactive are those of the source.

system: Plasmodium falciparum; assay: Inhibition of Plasmodium falciparum Dd2 ATP4 assessed as increase in cytosolic [Na+] at 1 uM by fluorescence spectrometry
In short: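 Dd2 trophozoites freed from erythrocytes with saponin (0.05% w/v final), loaded with Na+-sensitive dye SBFI. Fluorescence measured and calibrated at 37 °C in plate reader or 1 mL cuvette suspensions. Compound tested at 1 μM. Scored as active if it raised cytosolic [Na+] like 50 nM cipargamin.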

SMILES	inhibition
CC(C)(C)Oc1ccc(-c2nnc3cncc(OCC(O)c4ccc(F)c(F)c4)n23)cc1 (stereo not drawn)	Active
Nc1cccc(CCOc2cncc3nnc(-c4ccc(Cl)cc4)n23)c1	Active

Second part, the molecule after the results:

inhibition	SMILES
Active	O=C(Nc1ccc(Cl)cc1)c1cncc2nnc(-c3ccc(OC(F)F)cc3)n12
Active	O=C(NCc1cccc(C(F)(F)F)c1Cl)c1cncc2nnc(-c3ccc(OC(F)F)cc3)n12
Active	O=C(Nc1ccc(F)c(Cl)c1)c1cncc2nnc(-c3ccc(OC(F)F)cc3)n12
Active	FC(F)Oc1ccc(-c2nnc3cncc(OCCc4ccccc4)n23)cc1
Active	O=C(Nc1ccnc(C(F)(F)F)c1)c1cncc2nnc(-c3ccc(OC(F)F)cc3)n12

system: Plasmodium falciparum; assay: Inhibition of Plasmodium falciparum Dd2 ATP4 assessed as increase in cytosolic pH at 5 uM by fluorescence spectrometry
In short: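 Saponin-isolated (0.05% w/v final) Dd2 trophozoites loaded with pH-sensitive dye BCECF. Fluorescence read and calibrated at 37 °C in plate reader or 1 mL suspensions. Compound at 5 μM. Scored as active if it caused cytosolic alkalinization like 50 nM cipargamin.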

SMILES	inhibition
CC(C)(C)Oc1ccc(-c2nnc3cncc(OCC(O)c4ccc(F)c(F)c4)n23)cc1 (stereo not drawn)	Active
Nc1cccc(CCOc2cncc3nnc(-c4ccc(Cl)cc4)n23)c1	Active

The remaining lines, values ahead:

inhibition	SMILES
Active	O=C(Nc1ccc(Cl)cc1)c1cncc2nnc(-c3ccc(OC(F)F)cc3)n12
Active	O=C(NCc1cccc(C(F)(F)F)c1Cl)c1cncc2nnc(-c3ccc(OC(F)F)cc3)n12
Active	O=C(Nc1ccc(F)c(Cl)c1)c1cncc2nnc(-c3ccc(OC(F)F)cc3)n12
Active	FC(F)Oc1ccc(-c2nnc3cncc(OCCc4ccccc4)n23)cc1
Active	O=C(Nc1ccnc(C(F)(F)F)c1)c1cncc2nnc(-c3ccc(OC(F)F)cc3)n12

system: Plasmodium falciparum; assay: Antimalarial activity against chloroquine-sensitive Plasmodium falciparum 3D7 assessed as parasite growth inhibition; format: functional, organism-based
In short: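 P. falciparum 3D7 asexual blood stages grown in 5% human RBC suspension in RPMI 1640 with 0.5% Albumax II, 12 mM bicarbonate, 0.2 mM hypoxanthine (pH 7.3), gentamicin, 37 °C, 1% O2/3% CO2/N2. 10-point, 1-in-3 dilution series from 10 or 25 μM top. SYBR Green I DNA fluorescence (ex 485/em 528 nm). IC50 from ≥3 independent experiments.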

SMILES	IC50 [µM]
Cc1ccc(COc2cncc3nnc(-c4ccc(C(C)C)cc4)n23)cn1	> 25
FC(F)Oc1ccc(-c2nnc3cncc(OCCc4ccco4)n23)cc1	1.24
O=C(Cc1cccc(Cl)c1)Nc1cn2c(-c3ccc(OC(F)F)cc3)nnc2cn1	> 10
O=C(Nc1ccc(Cl)cc1)c1cncc2nnc(-c3ccc(OC(F)F)cc3)n12	5
O=C(NCc1cccc(C(F)(F)F)c1Cl)c1cncc2nnc(-c3ccc(OC(F)F)cc3)n12	0.309
Fc1ccc(CCNc2cn3c(-c4ccc(OC(F)F)cc4)nnc3cn2)cc1	> 10
NCc1cccc(CCOc2cncc3nnc(-c4ccc(Cl)cc4)n23)c1	10
O=C(Nc1ccc(F)c(Cl)c1)c1cncc2nnc(-c3ccc(OC(F)F)cc3)n12	0.191
CC(C)(C)Oc1ccc(-c2nnc3cncc(OCC(O)c4ccc(F)c(F)c4)n23)cc1 (stereo not drawn)	0.46
CC(O)COc1cncc2nnc(-c3ccc(OC(F)F)cc3)n12 (stereo not drawn)	> 25
Nc1cccc(CCOc2cncc3nnc(-c4ccc(Cl)cc4)n23)c1	2.42
FC(F)Oc1ccc(-c2nnc3cncc(OCCc4ccccc4)n23)cc1	0.37
FC(F)Oc1ccc(-c2nnc3cncc(OCC(F)(F)F)n23)cc1	> 10
O=C(Nc1ccnc(C(F)(F)F)c1)c1cncc2nnc(-c3ccc(OC(F)F)cc3)n12	0.14
